{"source": "ChEMBL document CHEMBL5154634", "about": "“A Modular Synthetic Route Involving N-Aryl-2-nitrosoaniline Intermediates Leads to a New Series of 3-Substituted Halogenated Phenazine Antibacterial Agents” (J Med Chem, 2021)", "key": {"Staphylococcus aureus [1]": {"test_system": "Staphylococcus aureus", "test": "Induction of iron starvation in methicillin-resistant Staphylococcus aureus BAA-1707 biofilms assessed as upregulation of sfaA gene expression at 1 uM incubated for 4 hrs by RT-qPCR analysis", "assay_type": "functional", "method_in_brief": "(§1)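 MRSA BAA-1707 grown in TSB with 0.5% glucose to OD600 ~0.8–1.0, then biofilms formed 20 h at 37 °C statically in gelatin-coated 24-well plates. Biofilms treated 4 h at 37 °C with compound (1 μM or 1/10 MBEC) or DMSO vehicle. RNA extracted; only RIN ≥7 samples used. One-step SYBR RT-qPCR; ΔCT normalised to ptaA. Three independent experiments.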"}, "HeLa": {"test_system": "HeLa", "test": "Cytotoxicity against human HeLa cells assessed as reduction in cell viability incubated for 24 hrs by LDH release assay", "assay_type": "toxicity, cell-based", "method_in_brief": "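HeLa cells in DMEM with 10% FBS, treated at 70–80% confluence with 25, 50 and 100 μM for 24 h. LDH in supernatant measured by 30 min reaction at room temperature, then stop solution and absorbance at 490 nm. Controls: 2% Triton X-100 (maximum), medium only, DMSO vehicle. Three independent experiments.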"}, "Staphylococcus aureus [2]": {"test_system": "Staphylococcus aureus", "test": "Induction of iron starvation in methicillin-resistant Staphylococcus aureus BAA-1707 biofilms assessed as upregulation of sfaA gene expression at 1/10XMBEC incubated for 4 hrs by RT-qPCR analysis", "assay_type": "functional", "method_in_brief": "as §1"}, "Erythrocyte": {"test_system": "Erythrocyte", "test": "Hemolytic activity against human RBC at 200 uM measured after 1 hr", "assay_type": "toxicity, cell-based", "method_in_brief": "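2% hRBCs exposed to compound at 200 μM final, added from DMSO stock, for 1 h at 37 °C. Supernatant OD read at 405 nm. Hemolysis normalized between DMSO (0%) and Triton X (100%); three independent experiments.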"}, "Staphylococcus aureus [3]": {"test_system": "Staphylococcus aureus", "test": "Induction of iron starvation in methicillin-resistant Staphylococcus aureus BAA-1707 biofilms assessed as upregulation of isdB gene expression at 1 uM incubated for 4 hrs by RT-qPCR analysis", "assay_type": "functional", "method_in_brief": "as §1"}, "Enterococcus faecium [4]": {"test_system": "Enterococcus faecium", "test": "Bactericidal activity against methicillin-resistant vancomycin-resistant Enterococcus faecium ATCC 700221 planktonic cells assessed as planktonic eradication incubated for 24 hrs followed by incubation for overnight in fresh medium by Calgary biofilm device assay", "assay_type": "functional", "method_in_brief": "(§2)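 Calgary biofilm device. Biofilms grown 24 h at 37 °C in TSB with 0.5% glucose, then challenged 24 h with twofold compound dilutions. 20 μL of challenge medium transferred into fresh TSB with 0.5% glucose and incubated overnight at 37 °C. MBC is the concentration with no visible turbidity. At least three independent experiments.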"}, "J774": {"test_system": "J774", "test": "Cytotoxicity against mouse J774 cells assessed as reduction in cell viability […] by Alamar blue assay", "assay_type": "toxicity, cell-based"}, "Staphylococcus aureus [5]": {"test_system": "Staphylococcus aureus", "test": "Induction of iron starvation in methicillin-resistant Staphylococcus aureus BAA-1707 biofilms assessed as upregulation of sbnC gene expression at 1/10XMBEC incubated for 4 hrs by RT-qPCR analysis", "assay_type": "functional", "method_in_brief": "as §1"}, "Staphylococcus aureus [6]": {"test_system": "Staphylococcus aureus", "test": "Antibiofilm activity against methicillin-resistant Staphylococcus aureus BAA-44 biofilms assessed as biofilm eradication incubated for 24 hrs followed by incubation for 24 hrs in fresh medium by Calgary biofilm device assay", "assay_type": "functional", "method_in_brief": "(§3)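 Calgary biofilm device. Mid-log culture diluted 1000-fold in TSB with 0.5% glucose; biofilms grown on pegs 24 h at 37 °C. Pegs washed and challenged with twofold compound dilutions for 24 h at 37 °C, then moved to fresh medium for 24 h. MBEC is the lowest concentration leaving wells non-turbid. At least three independent experiments.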"}, "[7]": {"test_system": "Mycobacterium tuberculosis", "test": "Antibacterial activity against Mycobacterium tuberculosis CDC1551 assessed as bacterial growth inhibition incubated for 5 days by luminescence based analysis", "assay_type": "functional", "conditions": "CDC1551, 120 h, time 5 day", "method_in_brief": "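Bioluminescent Mtb-lux CDC1551 reporter grown in Middlebrook 7H9 with 0.05% Tween 80, 10% OADC and kanamycin to OD600 0.4–0.8, then diluted to OD600 0.02. Added to twofold drug dilutions (0.003–200 μM). Incubated 5 days at 37 °C, 5% CO2. Luminescence read against 1% DMSO and 10 μM rifampicin controls to give % growth inhibition. MIC taken from a modified Gompertz fit.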"}, "Enterococcus faecium [8]": {"test_system": "Enterococcus faecium", "test": "Antibiofilm activity against methicillin-resistant vancomycin-resistant Enterococcus faecium ATCC 700221 biofilms assessed as biofilm eradication incubated for 24 hrs followed by incubation for 24 hrs in fresh medium by Calgary biofilm device assay", "assay_type": "functional", "method_in_brief": "as §3"}, "[9]": {"test_system": "Staphylococcus epidermidis", "test": "Antibiofilm activity against methicillin-resistant Staphylococcus epidermidis ATCC 35984 biofilms assessed as biofilm eradication incubated for 24 hrs followed by incubation for 24 hrs in fresh medium by Calgary biofilm device assay", "assay_type": "functional", "method_in_brief": "as §3"}, "Staphylococcus aureus [10]": {"test_system": "Staphylococcus aureus", "test": "Induction of iron starvation in methicillin-resistant Staphylococcus aureus BAA-1707 biofilms assessed as upregulation of isdB gene expression at 1/10XMBEC incubated for 4 hrs by RT-qPCR analysis", "assay_type": "functional", "method_in_brief": "as §1"}, "Enterococcus faecalis [11]": {"test_system": "Enterococcus faecalis", "test": "Bactericidal activity against […] Enterococcus faecalis OG1RF ATCC 47077 planktonic cells assessed as planktonic eradication incubated for 24 hrs followed by incubation for overnight in fresh medium by Calgary biofilm device assay", "assay_type": "functional", "method_in_brief": "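Calgary biofilm device in BHI. Biofilms grown 24 h at 37 °C and challenged 24 h with twofold compound dilutions. Challenge medium subcultured 1:10 into fresh BHI overnight at 37 °C. MBC is the concentration with no turbidity. At least three independent experiments.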"}, "Staphylococcus aureus [12]": {"test_system": "Staphylococcus aureus", "test": "Induction of iron starvation in methicillin-resistant Staphylococcus aureus BAA-1707 biofilms assessed as upregulation of MW0695 gene expression at 1/10XMBEC incubated for 4 hrs by RT-qPCR analysis", "assay_type": "functional", "method_in_brief": "as §1"}, "Enterococcus faecalis [13]": {"test_system": "Enterococcus faecalis", "test": "Antibiofilm activity against Enterococcus faecalis OG1RF ATCC 47077 biofilms assessed as biofilm eradication incubated for 24 hrs followed by incubation for 24 hrs in fresh medium by Calgary biofilm device assay", "assay_type": "functional", "method_in_brief": "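Calgary biofilm device. Biofilms grown 24 h at 37 °C in BHI from mid-log culture diluted 1000-fold. Pegs washed and then challenged 24 h with twofold serial dilutions. Pegs moved to fresh BHI for 24 h recovery. MBEC = lowest concentration leaving no turbidity; at least three independent experiments.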"}, "[14]": {"test_system": "Mycobacterium tuberculosis", "test": "Antibacterial activity against Mycobacterium tuberculosis H37Ra ATCC 25177 assessed as bacterial growth inhibition incubated for 7 days by absorbance based analysis", "assay_type": "functional", "conditions": "H37Ra ATCC 25177, 168 h, time 7 day", "method_in_brief": "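H37Ra grown 2 weeks in Middlebrook 7H9, then diluted to OD600 0.01. Compounds added in twofold dilutions, final 0.024–50 μM, with 0.5% DMSO and streptomycin as positive control. Incubated 7 days at 37 °C. MIC is the lowest concentration with no growth, with OD600 recorded. At least three independent experiments.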"}, "HepG2": {"test_system": "HepG2", "test": "Cytotoxicity against human HepG2 cells assessed as reduction in cell viability […] by Alamar blue assay", "assay_type": "toxicity, cell-based"}, "[15]": {"test": "Binding affinity to Fe2+ assessed as compound-Fe2+ complex formation by UV-vis spectroscopy"}, "Staphylococcus aureus [16]": {"test_system": "Staphylococcus aureus", "test": "Induction of iron starvation in methicillin-resistant Staphylococcus aureus BAA-1707 biofilms assessed as upregulation of MW0695 gene expression at 1 uM incubated for 4 hrs by RT-qPCR analysis", "assay_type": "functional", "method_in_brief": "as §1"}, "Staphylococcus aureus [17]": {"test_system": "Staphylococcus aureus", "test": "Bactericidal activity against methicillin-resistant Staphylococcus aureus BAA-1707 planktonic cells assessed as planktonic eradication incubated for 24 hrs followed by incubation for overnight in fresh medium by Calgary biofilm device assay", "assay_type": "functional", "method_in_brief": "as §2"}, "Staphylococcus aureus [18]": {"test_system": "Staphylococcus aureus", "test": "Antibacterial activity against methicillin-resistant Staphylococcus aureus BAA-1707 assessed as bacterial growth inhibition incubated for 16 hrs by broth microdilution susceptibility test", "assay_type": "functional", "method_in_brief": "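CLSI broth microdilution with 11 twofold dilutions (0.05–50 μM). About 10^5 cells per well from a log-phase culture. DMSO vehicle up to 0.5% v/v. At least three independent experiments.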"}, "[19]": {"test_system": "Staphylococcus epidermidis", "test": "Bactericidal activity against methicillin-resistant Staphylococcus epidermidis ATCC 35984 planktonic cells assessed as planktonic eradication incubated for 24 hrs followed by incubation for overnight in fresh medium by Calgary biofilm device assay", "assay_type": "functional", "method_in_brief": "as §2"}, "Staphylococcus aureus [20]": {"test_system": "Staphylococcus aureus", "test": "Induction of iron starvation in methicillin-resistant Staphylococcus aureus BAA-1707 biofilms assessed as upregulation of sbnC gene expression at 1 uM incubated for 4 hrs by RT-qPCR analysis", "assay_type": "functional", "method_in_brief": "as §1"}, "Enterococcus faecalis [21]": {"test_system": "Enterococcus faecalis", "test": "Antibacterial activity against Enterococcus faecalis OG1RF ATCC 47077 assessed as bacterial growth inhibition incubated for 16 hrs by broth microdilution susceptibility test", "assay_type": "functional"}}, "note": "Activity calls are given as the source filed them. The calls are words filed in the database; no cut-off is given here.", "data": [{"molecule": "Oc1c(Br)c(Cl)c(Br)c2nc3ccccc3nc12", "values": [{"measurement": "Activity", "setting": "Staphylococcus aureus [1]", "value": "Active"}, {"measurement": "IC50", "setting": "HeLa", "value": "> 100", "unit": "µM"}, {"measurement": "Activity", "setting": "Staphylococcus aureus [2]", "value": "Active"}, {"measurement": "Activity", "setting": "Erythrocyte", "value": "<= 1%"}, {"measurement": "Activity", "setting": "Staphylococcus aureus [3]", "value": "Active"}, {"measurement": "MBC", "setting": "Enterococcus faecium [4]", "value": 4.69, "unit": "µM"}, {"measurement": "IC50", "setting": "J774", "value": "> 200", "unit": "µM"}, {"measurement": "Activity", "setting": "Staphylococcus aureus [5]", "value": "Active"}, {"measurement": "MBEC", "setting": "Staphylococcus aureus [6]", "value": 75, "unit": "µM"}, {"measurement": "MIC", "setting": "[7]", "value": 4.37, "unit": "µM"}, {"measurement": "MBEC", "setting": "Enterococcus faecium [8]", "value": 2.35, "unit": "µM"}, {"measurement": "MBEC", "setting": "[9]", "value": 25, "unit": "µM"}, {"measurement": "Activity", "setting": "Staphylococcus aureus [10]", "value": "Active"}, {"measurement": "MBC", "setting": "Enterococcus faecalis [11]", "value": 75, "unit": "µM"}, {"measurement": "Activity", "setting": "Staphylococcus aureus [12]", "value": "Active"}, {"measurement": "MBEC", "setting": "Enterococcus faecalis [13]", "value": ">200", "unit": "µM"}, {"measurement": "MIC", "setting": "[14]", "value": 6.25, "unit": "µM"}, {"measurement": "IC50", "setting": "HepG2", "value": "> 200", "unit": "µM"}, {"measurement": "Activity", "setting": "[15]", "value": "Active"}, {"measurement": "Activity", "setting": "Staphylococcus aureus [16]", "value": "Active"}, {"measurement": "MBC", "setting": "Staphylococcus aureus [17]", "value": 50, "unit": "µM"}, {"measurement": "MIC", "setting": "Staphylococcus aureus [18]", "value": 0.15, "unit": "µM"}, {"measurement": "MBC", "setting": "[19]", "value": 12.5, "unit": "µM"}, {"measurement": "Activity", "setting": "Staphylococcus aureus [20]", "value": "Active"}, {"measurement": "MIC", "setting": "Enterococcus faecalis [21]", "value": 3.13, "unit": "µM"}]}]}
